Measured values taken from ChEMBL document CHEMBL1127620, “Synthesis and antibacterial activity of thiazolopyrazine-incorporated tetracyclic quinolone antibacterials” (1994).
Converted amounts (≈) assume the structure as drawn.

test system: Klebsiella pneumoniae; assay: In vitro minimum inhibitory concentration against gram-negative Kp, Klebsiella pneumoniae B54.; assay type: functional
How it was run: (§1)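 Two-fold agar dilution on Sensitivity Disk Agar-N (Japan Society of Chemotherapy method). Overnight broth cultures diluted in buffered saline with 0.01% gelatin to about 10⁶ CFU/mL. One loopful (5 μL/spot) inoculated onto plates containing graded agent concentrations. Incubation 37 °C, 18 h. MIC = lowest concentration inhibiting visible growth.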

| MIC | Compound |
| --- | --- |
| 0.025 µg/mL (≈ 0.0644 µM) | CN1Cc2csc3c(C(=O)O)c(=O)c4cc(F)c(N5CCC(N)C5)c1c4n23 (centres undefined) |
| 0.025 µg/mL (≈ 0.06 µM) | CNCC1CCN(c2c(F)cc3c(=O)c(C(=O)O)c4scc5n4c3c2N(C)C5)C1 (centres undefined) |
| 0.05 µg/mL | CCNCC1CCN(c2c(F)cc3c(=O)c(C(=O)O)c4scc5n4c3c2N(C)C5)C1.Cl (centres undefined) |
| 0.05 µg/mL (≈ 0.124 µM) | CN1CCN(c2c(F)cc3c(=O)c(C(=O)O)c4scc5n4c3c2N(C)C5)CC1 |
| 0.05 µg/mL (≈ 0.128 µM) | CN1Cc2csc3c(C(=O)O)c(=O)c4cc(F)c(N5CCOCC5)c1c4n23 |

| Compound | MIC |
| --- | --- |
| CN1Cc2csc3c(C(=O)O)c(=O)c4cc(F)c(N5CCNCC5)c1c4n23 | 0.025 µg/mL (≈ 0.0644 µM) |
| CCN1CCN(c2c(F)cc3c(=O)c(C(=O)O)c4scc5n4c3c2N(C)C5)CC1 | 0.05 µg/mL (≈ 0.12 µM) |

test system: Staphylococcus aureus; assay: In vitro minimum inhibitory concentration against gram-positive Sa (F), Staphylococcus aureus FDA 209P JC-1.; assay type: functional; how it was run: as §1

| MIC | Compound |
| --- | --- |
| 0.025 µg/mL (≈ 0.0617 µM) | CN1Cc2csc3c(C(=O)O)c(=O)c4cc(F)c(N5CCSCC5)c1c4n23 |
| 0.05 µg/mL (≈ 0.116 µM) | CCC1CN(c2c(F)cc3c(=O)c(C(=O)O)c4scc5n4c3c2N(C)C5)CCN1C (centres undefined) |
| 0.025 µg/mL (≈ 0.0581 µM) | C[C@@H]1CN(c2c(F)cc3c(=O)c(C(=O)O)c4scc5n4c3c2N(C)C5)C[C@H](C)N1C |
| 0.05 µg/mL (≈ 0.12 µM) | C[C@@H]1CN(c2c(F)cc3c(=O)c(C(=O)O)c4scc5n4c3c2N(C)C5)C[C@H](C)N1 |
| 0.05 µg/mL | CCN1[C@H](C)CN(c2c(F)cc3c(=O)c(C(=O)O)c4scc5n4c3c2N(C)C5)C[C@@H]1C.Cl |
| 0.05 µg/mL | CCC1CN(c2c(F)cc3c(=O)c(C(=O)O)c4scc5n4c3c2N(C)C5)CCN1.Cl (centres undefined) |

species: Mus musculus; assay: Compound was tested for oral efficacy on systemic infections caused by Escherichia coli KC-14 in mice.; assay type: functional
How it was run: (§2)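 Male ddY mice (25 g) infected intraperitoneally with 0.5 mL overnight brain heart infusion culture diluted in 5% gastric mucin, about 35 to 500 times the LD50. Compound given orally 1 h post-infection, as 1% aqueous gum arabic suspension or distilled water solution. Four dose groups of five mice. Survival followed daily for 7 days; ED50 by Weil method.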

| Compound | ED50 |
| --- | --- |
| CN1Cc2csc3c(C(=O)O)c(=O)c4cc(F)c(N5CCCC5)c1c4n23 | > 2 mg/kg |
| CCN1CCN(c2c(F)cc3c(=O)c(C(=O)O)c4scc5n4c3c2N(C)C5)CC1 | 1 mg/kg |
| CN1CCN(c2c(F)cc3c(=O)c(C(=O)O)c4scc5n4c3c2N(C)C5)CC1 | 1 mg/kg |

species: Mus musculus; assay: Compound was tested for oral efficacy on systemic infections caused by Staphylococcus aureus IID803 in mice; assay type: functional; how it was run: as §2

| Compound | ED50 |
| --- | --- |
| CN1Cc2csc3c(C(=O)O)c(=O)c4cc(F)c(N5CCSCC5)c1c4n23 | > 12 mg/kg |
| CNCC1CCN(c2c(F)cc3c(=O)c(C(=O)O)c4scc5n4c3c2N(C)C5)C1 (centres undefined) | > 12 mg/kg |
| CN1Cc2csc3c(C(=O)O)c(=O)c4cc(F)c(N5CCC(O)C5)c1c4n23 (centres undefined) | > 12 mg/kg |
| CCN1CCN(c2c(F)cc3c(=O)c(C(=O)O)c4scc5n4c3c2N(C)C5)CC1 | 3 mg/kg |
| CCNCC1CCN(c2c(F)cc3c(=O)c(C(=O)O)c4scc5n4c3c2N(C)C5)C1.Cl (centres undefined) | > 12 mg/kg |
| CN1CCN(c2c(F)cc3c(=O)c(C(=O)O)c4scc5n4c3c2N(C)C5)CC1 | 3 mg/kg |
| CN1Cc2csc3c(C(=O)O)c(=O)c4cc(F)c(N5CCOCC5)c1c4n23 | > 12 mg/kg |
| CC1COc2c(N3CCN(C)CC3)c(F)cc3c(=O)c(C(=O)O)cn1c23 (centres undefined) [OFLOXACIN] | 11 mg/kg |

species: Mus musculus; assay: Compound was tested for oral efficacy on systemic infections caused by Staphylococcus aureus IID803 in mice.; assay type: functional; how it was run: as §2

| Compound | ED50 |
| --- | --- |
| CC1CN(c2c(F)cc3c(=O)c(C(=O)O)c4scc5n4c3c2N(C)C5)CCN1C (centres undefined) | 3 mg/kg |
| C[C@@H]1CN(c2c(F)cc3c(=O)c(C(=O)O)c4scc5n4c3c2N(C)C5)C[C@H](C)N1C | 2 mg/kg |

test system: Escherichia coli; assay: Compound was tested for in vitro antibacterial activity (minimum inhibition concentration) against gram-negative Ec(K), Escherichia coli KC-14.; assay type: functional
How it was run: as §1, with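 “10⁶ CFU/mL; one” for “10⁶ CFU/mL. One”, “plates with” for “plates containing”, “18 h;” for “18 h.”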

| Compound | MIC |
| --- | --- |
| C[C@@H]1CN(c2c(F)cc3c(=O)c(C(=O)O)c4scc5n4c3c2N(C)C5)C[C@H](C)N1 | 0.05 µg/mL (≈ 0.12 µM) |
| CCN1CCN(c2c(F)cc3c(=O)c(C(=O)O)c4scc5n4c3c2N(C)C5)CC1 | 0.05 µg/mL (≈ 0.12 µM) |

test system: Staphylococcus epidermidis; assay: In vitro minimum inhibitory concentration against gram-positive Se, Staphylococcus epidermidis IAM 1296.; assay type: functional; how it was run: as §1

| MIC | Compound |
| --- | --- |
| 0.025 µg/mL (≈ 0.0617 µM) | CN1Cc2csc3c(C(=O)O)c(=O)c4cc(F)c(N5CCSCC5)c1c4n23 |

species: Mus musculus; assay: Compound was tested for oral efficacy on systemic infections caused by Escherichia coli KC-14 in mice; assay type: functional; how it was run: as §2

| Compound | ED50 |
| --- | --- |
| CN1Cc2csc3c(C(=O)O)c(=O)c4cc(F)c(N5CCNCC5)c1c4n23 | > 2 mg/kg |
| CN1Cc2csc3c(C(=O)O)c(=O)c4cc(F)c(N5CCC(N)C5)c1c4n23 (centres undefined) | > 2 mg/kg |
| CC1CN(c2c(F)cc3c(=O)c(C(=O)O)c4scc5n4c3c2N(C)C5)CCN1C (centres undefined) | 2 mg/kg |
| C[C@@H]1CN(c2c(F)cc3c(=O)c(C(=O)O)c4scc5n4c3c2N(C)C5)C[C@H](C)N1C | 2 mg/kg |
| C[C@@H]1CN(c2c(F)cc3c(=O)c(C(=O)O)c4scc5n4c3c2N(C)C5)C[C@H](C)N1 | > 2 mg/kg |
| CC1CN(c2c(F)cc3c(=O)c(C(=O)O)c4scc5n4c3c2N(C)C5)CCN1.Cl (centres undefined) | > 2 mg/kg |
| CC1COc2c(N3CCN(C)CC3)c(F)cc3c(=O)c(C(=O)O)cn1c23 (centres undefined) [OFLOXACIN] | 1 mg/kg |

test system: Staphylococcus aureus; assay: In vitro minimum inhibitory concentration against gram-positive Sa (I), Staphylococcus aureus IID803.; assay type: functional; how it was run: as §1

| MIC | Compound |
| --- | --- |
| 0.0125 µg/mL (≈ 0.0308 µM) | CN1Cc2csc3c(C(=O)O)c(=O)c4cc(F)c(N5CCSCC5)c1c4n23 |
| 0.05 µg/mL (≈ 0.116 µM) | CCC1CN(c2c(F)cc3c(=O)c(C(=O)O)c4scc5n4c3c2N(C)C5)CCN1C (centres undefined) |
| 0.05 µg/mL (≈ 0.12 µM) | C[C@@H]1CN(c2c(F)cc3c(=O)c(C(=O)O)c4scc5n4c3c2N(C)C5)C[C@H](C)N1 |
| 0.05 µg/mL | CCN1[C@H](C)CN(c2c(F)cc3c(=O)c(C(=O)O)c4scc5n4c3c2N(C)C5)C[C@@H]1C.Cl |
| 0.05 µg/mL | CCC1CN(c2c(F)cc3c(=O)c(C(=O)O)c4scc5n4c3c2N(C)C5)CCN1.Cl (centres undefined) |
| 0.05 µg/mL (≈ 0.124 µM) | CN1CCN(c2c(F)cc3c(=O)c(C(=O)O)c4scc5n4c3c2N(C)C5)CC1 |

| Compound | MIC |
| --- | --- |
| CCN1CCN(c2c(F)cc3c(=O)c(C(=O)O)c4scc5n4c3c2N(C)C5)CC1 | 0.05 µg/mL (≈ 0.12 µM) |

test system: Escherichia coli; assay: Compound was tested for in vitro antibacterial activity (minimum inhibition concentration) against gram-negative Ec(K), Escherichia coli KC-14; assay type: functional; how it was run: as §1

| MIC | Compound |
| --- | --- |
| 0.05 µg/mL (≈ 0.124 µM) | CN1CCN(c2c(F)cc3c(=O)c(C(=O)O)c4scc5n4c3c2N(C)C5)CC1 |
